Sampled rows, rich in hits. Any-hit rate of the full collection: about 1.2%.
SR-BI HDL uptake: mouse SR-BI HDL lipid transfer inhibition; Q61009; ldlA[mSR-BI] CHO cells, DiI-HDL uptake fluorescence, 3 h; inhibition, % at 12.5 µM; actives 0.96% (n = 320,000); AID 488896;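 active = mean replicate inhibition of at least 70% and a set share of replicates each scoring 70 or more; inconclusive = meets just one of the two criteria; inactive = fails both criteria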;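 note: 0% = median of neutral control wells and 100% = median of positive control wells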
Target sequence (Q61009 whole entry, looked up): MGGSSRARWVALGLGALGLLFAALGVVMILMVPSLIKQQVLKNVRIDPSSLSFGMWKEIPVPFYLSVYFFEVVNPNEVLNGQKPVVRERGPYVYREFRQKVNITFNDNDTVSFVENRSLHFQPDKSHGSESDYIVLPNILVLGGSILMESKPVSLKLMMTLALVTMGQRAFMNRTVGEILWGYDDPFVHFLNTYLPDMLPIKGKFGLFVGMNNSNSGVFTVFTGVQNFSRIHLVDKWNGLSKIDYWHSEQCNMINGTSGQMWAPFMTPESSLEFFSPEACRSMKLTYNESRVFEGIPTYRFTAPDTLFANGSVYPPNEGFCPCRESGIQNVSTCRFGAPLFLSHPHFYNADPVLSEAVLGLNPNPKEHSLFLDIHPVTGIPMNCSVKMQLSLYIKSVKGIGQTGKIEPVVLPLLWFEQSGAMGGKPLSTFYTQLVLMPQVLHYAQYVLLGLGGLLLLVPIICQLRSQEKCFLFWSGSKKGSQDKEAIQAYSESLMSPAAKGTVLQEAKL
FN deposition inh: fibronectin deposition inhibition | AH1F fibroblasts, Alexa488-fibronectin deposition fluorescence, overnight | inhibition, % at 12.6 µM | actives 0.086% (n = 350,000) | AID 743247;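 active = mean inhibition across replicates of 30% or more, regardless of how many single replicates reach that level; inconclusive = mean under 30% yet at least half of replicates reach 30%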;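 note: positive control wells lacked labelled fibronectin entirely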
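Assay system: AH1F fibroblasts assembling fluorescent fibronectin matrix; Amount: 10000 AH1F cells per well; Buffer or medium: DMEM, 2% serum; Probe or stimulus: Alexa488-fibronectin, 24 nM final in well; Doses: single compound dose, delivered by pin transfer; Incubation: 1 h adhesion, overnight exposure; Measured by: fluorescence 485/525 nm; Read-out: fibronectin deposition inhibition.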
Efflux pump inh: inhibitors of Candida antifungal efflux pumps expressed in yeast; S. cerevisiae Candida pump triplex, Nile Red efflux; actives 0.44% (n = 330,000); inhibition, % at 10 µM;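 active = plate passing quality check with inhibition over a set limit, or well fluorescence over plate mean plus 4 SD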;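 note: Nile Red retained in pooled yeast measured as flow cytometry median fluorescence; 0% = buffer negative control and 100% = Enniatin B positive control; higher means more Nile Red kept so more efflux inhibition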
CaV13 FRET inh: Primary screen for inhibitors of IQ motif and Ca2+-dependent inactivation inhibitor domain binding in CACNA1D, Förster resonance energy transfer in living cells, … | HEK cells, CFP/YFP FRET ICDI-IQ, plate reader, 10 min; percent FRET-ratio fall versus neutral wells | inhibition, % at 12.3 µM | actives 0.098% (n = 340,000) | AID 743397;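 active = mean replicate inhibition of at least 30% and at least 1% of replicates passing that level; inconclusive = only one of the two criteria is met; inactive = neither criterion is met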;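 note: 0% = median of the neutral control wells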
SR-BI DiI-HDL act: activators of SR-BI mediated HDL lipid uptake. CHO ldlA[mSR-BI] cells, DiI-HDL uptake fluorescence, 3 h; 100 = double the neutral-control signal. activation, % at 12.5 µM. actives 0.096% (n = 320,000). AID 504775;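 active = mean replicate activation of at least 60% and every replicate at or above 60%; inconclusive = mean or all-replicate condition met, but not both; inactive = mean below 60% and not all replicates reaching 60%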;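 note: 0% = median plate neutral-control signal and 100% = twice that signal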
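Test system: SR-BI-overexpressing, LDLR-lacking CHO cells; Medium: Ham's F12 with 0.5% BSA, HEPES 25 mM, pH 7.4; Schedule: 3 h, 37 °C; Technique: bottom-read fluorescence, 550/595 nm.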
An asterisk follows results filed as active; ? = inconclusive; . = not tested or not shown.

SMILES	SR-BI HDL uptake	FN deposition inh	Efflux pump inh	CaV13 FRET inh	SR-BI DiI-HDL act
C=CCNC(=S)N/N=C/c1ccc(-c2cccc([N+](=O)[O-])c2)o1	69	2	0	-5	-69
Cc1[nH]n(-c2ccc([N+](=O)[O-])cc2)c(=O)c1C=NCCc1c[nH]c2ccccc12	5	3	0	-3	-5
O=C(NC(=S)NNC(=O)c1ccccc1O)c1cccc([N+](=O)[O-])c1	109*	10	0	-3	-109
Cc1[nH]c2ccccc2c1/C=N/Nc1ccccc1[N+](=O)[O-]	129*	19	0	-19	-129
Cc1ccc(-c2nc(Nc3ccc(O)cc3)c3ccccc3n2)cc1	107*	8	0	-2	-107
COc1ccc(N=C2S/C(=C\c3ccc(OC(C)C(=O)O)c(OC)c3)C(=O)N2CCc2c[nH]c3ccccc23)cc1 (configuration not stated)	75*	-1	.	-4	-75
C[C@@H]1CN(C)C(=O)c2cccnc2O[C@H]1CN(C)C	.	3	.	.	.
CCN(C(=O)COC(=O)c1ccccc1NCc1ccco1)c1c(N)n(Cc2ccccc2)c(=O)[nH]c1=O	73*	.	.	-5	-73
COc1ccc(OC)c(Nc2nc(-c3ccncc3)nc3ccccc23)c1	48	19	0	-18	-48
Cc1cc(-c2csc(N)n2)c(C)n1-c1ccc(Cl)c(Cl)c1	70*	-6	0	-3	-70
Cc1cc(NC(=O)Nc2ccccc2F)ccc1Br	?	39*	0	-2	-71
C[C@@H]1CN([C@@H](C)CO)S(=O)(=O)c2ccc(C#CC3CC3)cc2O[C@H]1CN(C)C(=O)C1CCCCC1	.	8	.	.	.
O=C(Cc1ccccn1)N[C@H]1CC[C@@H](CC(=O)N2CCCCC2)O[C@H]1CO	.	-11	.	.	.
COc1ccccc1-c1ccc([C@H]2[C@@H](CO)N[C@@H]2CNC(=O)C2CCC2)cc1	.	4	.	.	.
C[C@@H]1CCCCO[C@H](CN(C)C(=O)Nc2ccc3c(c2)OCO3)[C@@H](C)CN([C@@H](C)CO)C(=O)c2cc(NC(=O)c3ccncc3)ccc2O1	.	-22	.	.	.
C/C(=N\NC(=O)c1ccncc1)c1cccc(NC(=O)c2ccc(C(C)(C)C)cc2)c1	78*	.	2	.	-78
COc1ccc(N(C(=O)c2snc(C(N)=O)c2N)C(C(=O)NC2CCCCC2)c2ccc(F)cc2)c(OC)c1 (configuration not stated)	-6	3	0	-3	6
CN1C(=O)c2cc(NC(=O)C3CC3)ccc2OC[C@H]2O[C@H](CC(=O)O)CC[C@@H]21	.	4	.	.	.
CC(/C=C/c1ccccc1)=N\NC(N)=S	77*	-6	0	-5	-77
CO[C@H]1CN(C)C(=O)c2cc(NC(C)=O)ccc2OC[C@@H](C)N(CC2CCCCC2)C[C@H]1C	.	-2	.	.	.
COc1cc2sc(-c3ccccc3OC)c(-c3ccc(OCCN4CCCCC4)cc3)c2cc1OC	-9	5	0	-5	9
COC(=O)c1cc2c(-c3ccccc3)cc3ccccn3c-2c1C(=O)OC	85*	.	1	.	-85
CCC1CCCCN1C(=O)CSc1nnc(-c2ccc(Cl)cc2)o1 (configuration not stated)	4	-6	0	5	-4
Cc1ccc(S(=O)(=O)N2CC[C@@H]3[C@H]2c2cc(C#Cc4ccc(F)cc4)ccc2N[C@@H]3CO)cc1	.	26	.	.	.
Cc1nn(-c2ccccc2)c(N2CCCC2)c1/C=N/Nc1ccc(S(N)(=O)=O)cc1[N+](=O)[O-]	80*	8	0	-3	-80
SMILES	SR-BI HDL uptake	FN deposition inh	Efflux pump inh	CaV13 FRET inh	SR-BI DiI-HDL act
CC(=O)Nc1ccc2c(c1)-c1ccc(F)cc1C2	-6	4	.	-6	6
COc1cc2c(cc1OC)CN(c1ccc3ccccc3n1)CC2	76*	2	0	-5	-76
COc1cc(C(=O)NCC2CCCO2)ccc1OCc1ccc(Cl)cc1Cl (configuration not stated)	79*	.	0	-6	-79
Cc1[nH]c2c(ccc3cccnc32)c1C	9	6	0	-6	-9
CCCOc1ccc(-c2c(C(=O)N/N=C/c3ccsc3)nnn2-c2nonc2N)cc1	52	0	0	-3	-52
CCN(CC)S(=O)(=O)c1ccc2oc(C(=O)NC(C)C)c(C)c2c1	37	-6	0	-3	-37
COc1cc2c(cc1NC(=O)Nc1cccc(C)c1)oc1ccccc12	87*	-10	0	-4	-87
COCC#Cc1cnc2c(c1)C(=O)N([C@@H](C)CO)C[C@@H](C)[C@@H](CN(C)C(=O)C1CC1)O2	.	-1	.	.	.
O=C(/C=C/c1ccc(Cl)cc1Cl)Nc1cccc(S(=O)(=O)NC2=NCCC2)c1	39	33*	1	8	-39
O=[N+]([O-])c1ccc(N/N=C/c2sc(N3CCOCC3)nc2-c2ccccc2)c(S(=O)(=O)Nc2ccccc2Cl)c1	-17	-7	.	-7	17
Cc1cc(=O)[nH]c(NN=Cc2cc(Br)ccc2O)n1	97*	20	.	-7	-97
COc1ccc(-c2ccc3c(c2)S(=O)(=O)c2cccc(C(=O)NCCOc4ccccc4)c2C3=O)cc1OC	73*	.	0	.	-73
CC[C@]12c3[nH]c4ccc(Cl)cc4c3CCN1C(=O)[C@@H](CC(=O)NCc1ccc(OC)c(OC)c1)C[C@@H]2C(=O)N1CCN(C(=O)c2ccco2)CC1	78*	-2	0	-7	-78
CCOc1ccccc1/C=N/NC(=O)c1cc(C(C)C)[nH]n1	73*	2	0	-3	-73
C#CCSc1nnc(-c2c[nH]c3ccccc23)n1C	-1	2	0	-7	1
COc1ccc(-c2c(-c3cc(OC)cc(OC)c3)n(C)c3ccc(-c4ccc5[nH]ccc5c4)cc23)cc1	76*	-5	1	-9	-76
CCOc1ccccc1C(=O)Nc1cccc(-c2ccc(N3CCOCC3)nn2)c1	56	1	0	-2	-56
COc1ccc(-[n+]2c(C)cc(/C=C3\Sc4ccccc4N3C)cc2C)cc1	25	-20	0	34*	-25
Cc1noc(C)c1S(=O)(=O)N(C)C[C@@H]1Oc2c(NC(=O)C3CCOCC3)cccc2C(=O)N([C@@H](C)CO)C[C@@H]1C	.	-11	.	.	.
Cc1ccc(-c2cc(C(=O)N3CCOCC3)c3cc(C)ccc3n2)cc1	43	4	0	-4	-43
O=C(NN=Cc1ccccc1OC(F)F)c1ccc(NS(=O)(=O)c2cccs2)cc1	82*	9	1	-15	-82
CCOC(=O)c1ccc(NC(=O)Cn2ncc(Cl)c(Cl)c2=O)cc1	-2	32*	0	5	2
CCOc1ccc(-c2c(C(=O)N/N=C/c3c[nH]c4ccccc34)nnn2-c2nonc2N)cc1	88*	-9	0	-3	-88
C[C@@H]1CCCn2nncc2COCCNC1=O	.	-2	.	.	.

Screening data as filed in PubChem.
